# Data as given in PubChem BioAssay.
# Activity calls are given as the source filed them.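 The calls were made as follows, unless noted: active = viability loss from added drug above about 55%, and viability with drug at most 40%, in both replicates (limit read from the data, passing the limit was not always enough); inconclusive = both conditions met in only one replicate; inactive = neither replicate meets both conditions.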
# Columns and labels:
# [1] = Her2 expression decrease, cell viability multiplex – SKBR3 breast tumor cells, AlphaScreen, ATP viability, primary screen (AID 461;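 active = Her2 level under about 52% in both replicate screens, with viability over 70% of control, limit read from the data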;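 as to Her2 level: lower value means less Her2 protein in the cells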;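 as to viability: percent of carrier control wells set as 100% viability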); details: SKBR3 Her2 protein level, 18-24 h, measured here: SKBR3 viability, ATP luminescence, at 10 µM
# [2] = target: Receptor tyrosine-protein kinase erbB-2 (Homo sapiens) (UniProt P04626); test: as above; details: 18-24 h, at 10 µM, stronger effect = lower value
# Receptor tyrosine-protein kinase erbB-2 (Homo sapiens), sequence (P04626 whole entry, looked up): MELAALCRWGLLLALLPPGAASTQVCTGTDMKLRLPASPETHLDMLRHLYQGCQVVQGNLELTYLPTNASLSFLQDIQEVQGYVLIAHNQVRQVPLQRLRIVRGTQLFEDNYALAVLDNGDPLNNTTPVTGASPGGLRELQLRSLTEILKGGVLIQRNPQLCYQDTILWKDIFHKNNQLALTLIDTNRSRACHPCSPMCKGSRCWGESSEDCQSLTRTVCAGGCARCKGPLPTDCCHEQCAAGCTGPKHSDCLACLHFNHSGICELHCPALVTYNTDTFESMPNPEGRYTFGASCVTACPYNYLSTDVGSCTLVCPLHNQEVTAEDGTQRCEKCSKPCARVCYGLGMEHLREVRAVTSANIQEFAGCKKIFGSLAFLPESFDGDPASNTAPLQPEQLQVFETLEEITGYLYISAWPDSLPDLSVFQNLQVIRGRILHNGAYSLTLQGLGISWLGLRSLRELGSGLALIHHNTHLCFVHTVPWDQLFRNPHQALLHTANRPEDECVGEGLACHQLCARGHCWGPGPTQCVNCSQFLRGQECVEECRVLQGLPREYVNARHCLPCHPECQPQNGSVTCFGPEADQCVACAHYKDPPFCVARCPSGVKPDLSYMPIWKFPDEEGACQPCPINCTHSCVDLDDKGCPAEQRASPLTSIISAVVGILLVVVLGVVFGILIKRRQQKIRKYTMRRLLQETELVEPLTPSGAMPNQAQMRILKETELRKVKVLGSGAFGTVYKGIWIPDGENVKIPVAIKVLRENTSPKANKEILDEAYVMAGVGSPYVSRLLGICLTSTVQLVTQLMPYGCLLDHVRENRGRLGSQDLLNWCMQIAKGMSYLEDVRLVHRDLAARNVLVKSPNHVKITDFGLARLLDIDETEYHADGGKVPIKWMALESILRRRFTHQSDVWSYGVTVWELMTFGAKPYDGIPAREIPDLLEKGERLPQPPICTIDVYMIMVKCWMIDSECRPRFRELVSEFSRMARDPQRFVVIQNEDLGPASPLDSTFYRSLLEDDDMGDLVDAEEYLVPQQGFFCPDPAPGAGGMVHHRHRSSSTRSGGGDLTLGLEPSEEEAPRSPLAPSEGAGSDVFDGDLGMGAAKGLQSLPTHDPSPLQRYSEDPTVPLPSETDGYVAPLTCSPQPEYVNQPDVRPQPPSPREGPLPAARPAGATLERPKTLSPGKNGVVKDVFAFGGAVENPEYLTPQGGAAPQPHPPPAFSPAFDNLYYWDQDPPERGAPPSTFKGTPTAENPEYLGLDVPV
# [3] = reduced viability of SK-BR-3 breast cancer cells – cell-based, 24 h, human, pilot screen (AID 572;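 active = viability at or below 10% of carrier control in both of two separate runs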;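 also: compound exposure lasted between 18 and 24 h rather than exactly 24 h; 100% = carrier-treated control wells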); details: SK-BR-3 viability, CellTiter-Glo luminescence, at 10 µM, stronger effect = lower value
# [4] = HUVEC growth inhibition – cell-based, human, primary screen (AID 575;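 active = viability at or below 30% in both replicate assays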;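 also: 100% = median of untreated cell wells with 0.1% DMSO on each plate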); details: HUVEC proliferation, CellTiter-Glo luminescence, 72 h; at 10 µM; stronger effect = lower value
# In short: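 Test system: primary human umbilical vein endothelial cells; medium: endothelial basal medium with 2% FBS plus growth supplements; dosing: 10 µM compound only; times: 72 h treatment at 37 °C; signal: CTG luminescence; read-out: % viability relative to median vehicle-well signal on each plate; control set: vehicle and MePR control wells; plate: 384-well, collagen-coated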
# [5] = H69AR cell proliferation blockers – human, duplicate replicates, primary screen (AID 580;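 active = viability at or under a set limit in both replicates, limit being median viability minus 3 SD, cut at about 48% in these data, passing the limit was not always enough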;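 also: 100% = mean luminescence of untreated wells and 0% = no signal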); details: H69AR lung tumor cells viability, ATP luminescence, 72 h; at 10 µM; stronger effect = lower value
# [6] = MRP1 drug-resistance reversers in H69AR cells – cell-based, doxorubicin co-treatment, pilot screen (AID 601); details: CellTiter-Glo, 72 h, at 10 µM; for differential viability (reversal): stronger effect = higher value
# [7] = yeast transport mutant growth inhibition pilot in 384-well plates, post-Golgi transport modulator project (AID 636; in the data active = inhibition above about 31%); details: absorbance 615 nm, about 18 h, stronger effect = higher value
# [8] = growth suppression of yeast trafficking mutant, preliminary HTS, modulators of trafficking downstream of Golgi apparatus project, 1536-format plate, OD 615 nm (AID 637; in the data active = inhibition above about 30%); details: yeast transport mutant growth, absorbance 615 nm, 18 h; stronger effect = higher value
# [9] = H69AR cells + 2 uM doxorubicin, measured here: viability with 2 uM doxorubicin, stronger effect = lower value
# [10] = H69AR cells, compound alone cytotoxicity
Compound,viability [1] [%],Her2 level [2],viability [3],viability [4],viability [5],differential viability (reversal) ([6]; H69AR cells + 2 uM doxorubicin),"viability [6, 9] [%]","viability [6, 10] [%]",inhibition [7],inhibition [8]
CC(NC(=O)c1ccco1)c1ccc2c(c1)OCCO2 (stereo not given),116,95.5% (inactive),116% (inactive),90.7% (inactive),96.3% (inactive),9.19% (inactive),87.1,96.3,-5.73% (inactive),-1.43% (inactive)
CC1c2nc3ccccc3n2C(CC(=O)NCc2ccccn2)C(=O)N1Cc1ccccc1 (stereo not given),110,72% (inactive),110% (inactive),96.3% (inactive),92.8% (inactive),7.24% (inactive),85.5,92.8,-1.58% (inactive),1.59% (inactive)
CN(CC(=O)Nc1sccc1C#N)C1CCCCC1,106,104% (inactive),106% (inactive),89.8% (inactive),93.2% (inactive),5.53% (inactive),87.7,93.2,-6.67% (inactive),-4.44% (inactive)
Cc1cccc(C)c1NC(=O)c1cc(S(=O)(=O)N2CCOCC2)ccc1F,88.5,78.5% (inactive),88.5% (inactive),102% (inactive),89.9% (inactive),0.745% (inactive),89.2,89.9,-5.53% (inactive),-9.17% (inactive)
CC(=O)Nc1sc2c(c1C#N)CCCCC2,132,113% (inactive),132% (inactive),82.2% (inactive),95.6% (inactive),5.43% (inactive),90.2,95.6,-4.93% (inactive),-2.54% (inactive)
COc1ccc(N2CCN(C(=O)CSc3nnc(Cn4nnc5ccccc54)n3C)CC2)cc1,99.5,111% (inactive),99.5% (inactive),108% (inactive),103% (inactive),11.4% (inactive),92.1,103,-1.97% (inactive),-6.61% (inactive)
CC(=O)c1c(C)[nH]c(C(=O)OCc2nnc(-c3ccccc3)o2)c1C,92,96.5% (inactive),92% (inactive),70.4% (inactive),72.6% (inactive),-5.71% (inactive),78.3,72.6,0% (inactive),26.7% (inactive)
CC(=O)N(CCc1ccccc1C)Cc1cc2cc3c(cc2[nH]c1=O)OCO3,99,85.5% (inactive),99% (inactive),90.1% (inactive),91.2% (inactive),-2.76% (inactive),93.9,91.2,-2.03% (inactive),4.44% (inactive)
